Experimental findings from the RNAGym collection of RNA variant scans (doi:10.1101/gad.245936.114) are described below.

First the molecules themselves.
B1: tRNA (parent)
chain: CUCUCGGUAGCCAAGUUGGUUUAAGGCGCAAGACUUUAAUUUAUCACUACGAAAUCUUGAGAUCGGGCGUUCGACUCGCCCCCGGGAGAUUUUUUCCUCGAGCAA

This sample holds only a part of the variants without activity.

Variants of B1 are the subject of the data set. As to the kind of experiment: nonsense suppression (GFP-seq) (ratio to wild type); higher = more function; SUP4oc tRNA, yeast GFP reporter sort-seq. In outline:
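To measure nonsense suppression, tRNA variants from a library carrying ~3% random mutations were integrated into the yeast genome alongside RFP and a GFP ochre reporter under galactose control. Growth took place in raffinose/galactose medium supplemented with 80 mg/L adenine, followed by sorting into GFP/RFP bins and Illumina sequencing of each bin (phred ≥30). For each variant with ≥100 reads and ≥30 cells, the bin median GFP/RFP values were weighted by its estimated cell share per bin and referenced to the unmutated parent tRNA.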
For the variant U21A G66U C80G, the nonsense suppression is 0.219.

As to U22A G86U, the nonsense suppression is 0.033.

For the variant U21A U22A G28C U55A G69A, the nonsense suppression was no more than 0.026.

In the case of U21C U35A C64G G66C C72G, the nonsense suppression is no more than 0.026.

For U21A G78C, the nonsense suppression was determined as 0.0372.

For U22G A87G, the nonsense suppression was determined as 0.886.

With U21C A54C U63G C82U, the nonsense suppression is no more than 0.026.

Consider U22G A31U U63C U71A, for which the nonsense suppression was no more than 0.026.

As to U21G A54U C75U, the nonsense suppression came out at 1.23.

With U22G A24C, the nonsense suppression came out at 0.817.

U21A A54U U76C: the nonsense suppression amounted to 0.751.

As to U22A U55C, the nonsense suppression was determined as 0.377.

With U21C C56U, the nonsense suppression stood at 0.174.

As to U22A C75A A89C, the nonsense suppression was no more than 0.026.

In the case of U21G U55C, the nonsense suppression is 0.208.

Turning to U22C A33U, the nonsense suppression was 0.202.

On to U21G U57G, for which the nonsense suppression was no more than 0.026.

Take U21A C83G G88U: the nonsense suppression was no more than 0.026.

As for U21C G67A, the nonsense suppression came out at 0.0282.

Take U22C U58G: the nonsense suppression was no more than 0.026.

Consider U21C, for which the nonsense suppression amounted to 0.954.

For U21G, the nonsense suppression was determined as 1.04.

As for U22A A23C, the nonsense suppression is 0.153.

As for U22A G28U A54U U70G A87C, the nonsense suppression was no more than 0.026.

With U22G C29U G32A, the nonsense suppression was no more than 0.026.

For the variant U21G G85A, the nonsense suppression is 1.08.

Regarding U21A U55C U57G, the nonsense suppression is no more than 0.026.

On to U21G A87G, for which the nonsense suppression worked out at 0.172.

Consider U22C U76C, for which the nonsense suppression was 1.02.

As for U21G G28A A31G, the nonsense suppression amounted to 0.266.

On to U22G C29U, for which the nonsense suppression came to 1.15.

Take U21A A87G: the nonsense suppression is 0.493.

For the variant U21C A62G, the nonsense suppression is 0.0282.

Turning to U21A U63G G86A, the nonsense suppression is no more than 0.026.

For the variant U22A C75U, the nonsense suppression came to 1.15.

Take U21C A30G: the nonsense suppression came to 0.967.

Turning to U21C A31G, the nonsense suppression turned out to be 1.

In the case of U22A, the nonsense suppression is 1.13.

As for U22G, the nonsense suppression was 0.989.

For U22C, the nonsense suppression turned out to be 1.

As to U21G U22G G28A, the nonsense suppression came out at 0.206.

U22C G26A U57G: the nonsense suppression is no more than 0.026.

For the variant U22C A24U C29U A30G, the nonsense suppression was 0.0731.

In the case of U21C C56G U70C C75G, the nonsense suppression was no more than 0.026.

In the case of U22C G59C, the nonsense suppression was no more than 0.026.

Regarding U21C A54U U57C G59A A89G, the nonsense suppression was no more than 0.026.

In the case of U21C A24U, the nonsense suppression stood at 0.194.

Take U21C A24G: the nonsense suppression stood at 0.0906.

On to U21C G61A A62C, for which the nonsense suppression was 0.0269.

Regarding U22C A54U, the nonsense suppression was 1.05.

As to U22C A54C, the nonsense suppression is 1.2.

Consider U21C C27U, for which the nonsense suppression is 0.154.

Take U21C C81U: the nonsense suppression was 1.14.

With U21A U55C C79U, the nonsense suppression is no more than 0.026.

On to U21A G65C U71A G78U, for which the nonsense suppression was no more than 0.026.

In the case of U21A C79G, the nonsense suppression is no more than 0.026.

Turning to U21A C79U, the nonsense suppression is 0.444.

Take U21G C72U C83G: the nonsense suppression is no more than 0.026.

On to U21C U63A, for which the nonsense suppression turned out to be 1.12.

Consider U21C U63G, for which the nonsense suppression came to 0.805.

Turning to U21G U63A, the nonsense suppression turned out to be 0.636.

As to U21G U63G, the nonsense suppression amounted to 0.0367.

As for U22A G25U, the nonsense suppression worked out at 0.0283.

For U21G G73U, the nonsense suppression was 0.026.

Consider U22A A33U A89C, for which the nonsense suppression was no more than 0.026.

Consider U21C G61A, for which the nonsense suppression worked out at 0.881.

Consider U22C G25C, for which the nonsense suppression amounted to 0.0473.

For U21C G78U, the nonsense suppression was found to be 0.442.

As to U21C G78C, the nonsense suppression was found to be 0.211.

Regarding U21G A33G C34U G65C, the nonsense suppression is no more than 0.026.

Consider U21G U22C, for which the nonsense suppression is 1.09.

U21G U22G: the nonsense suppression came out at 0.571.

On to U21A G61U, for which the nonsense suppression is 0.791.

U21A C34G C82U A89U: the nonsense suppression is no more than 0.026.

For U22A G28A, the nonsense suppression came out at 1.14.

U22A G73A: the nonsense suppression was found to be 0.325.

Turning to U21A C29A C79U, the nonsense suppression was no more than 0.026.

U21G A31G: the nonsense suppression came to 0.77.

As to U22C G61U U63C, the nonsense suppression was determined as 0.17.

Turning to U21G A60G, the nonsense suppression stood at 0.0299.

Take U21G A60U: the nonsense suppression came to 0.96.

Take U21G A60C: the nonsense suppression is 0.0285.

Turning to U22C C34G G88A, the nonsense suppression is no more than 0.026.

As for U22A A31G, the nonsense suppression worked out at 1.05.

Consider U22C A30U C83A, for which the nonsense suppression was no more than 0.026.

Turning to U21G G65A, the nonsense suppression amounted to 0.0483.

In the case of U22A A24C C68U, the nonsense suppression was determined as 0.215.

As for U22C A31G A74C, the nonsense suppression was no more than 0.026.

Turning to U21G A23C, the nonsense suppression was no more than 0.026.

As to U21G C79A, the nonsense suppression is no more than 0.026.

As to U21G G78U, the nonsense suppression came to 0.034.

For the variant U21G G67U U71A, the nonsense suppression was no more than 0.026.

Regarding U21A G28C, the nonsense suppression was determined as 0.495.

As for U21G C75A, the nonsense suppression is 1.06.

On to U21G C75G, for which the nonsense suppression amounted to 1.05.

Turning to U21C C29U G61U, the nonsense suppression was 0.518.

With U21A A60G, the nonsense suppression stood at 0.302.

Take U21C U57C C80U G85A: the nonsense suppression was no more than 0.026.

Regarding U22A G65A, the nonsense suppression was 0.12.

Take U22C G78C: the nonsense suppression stood at 0.195.

Turning to U22C G73A, the nonsense suppression turned out to be 0.848.

On to U21C G26U G67A C80G, for which the nonsense suppression was no more than 0.026.

As to U21A G85A, the nonsense suppression amounted to 1.06.

As for U21C A30G A31G U63C, the nonsense suppression is no more than 0.026.

In the case of U21G A30G, the nonsense suppression was found to be 0.227.

U21G A30U: the nonsense suppression is no more than 0.026.

As to U22G A54G G73A, the nonsense suppression was no more than 0.026.

Turning to U22A A30G, the nonsense suppression is 0.677.

For U22A A30U, the nonsense suppression worked out at 0.177.

Take U21G A33U U57C U58A A89G: the nonsense suppression was no more than 0.026.

On to U22A G78A, for which the nonsense suppression was found to be 0.283.

U21G A30G A89G: the nonsense suppression is no more than 0.026.

Take U22C C68U: the nonsense suppression worked out at 1.16.

Consider U21C G69C, for which the nonsense suppression was no more than 0.026.

For U21C A23C U71G G78A, the nonsense suppression is no more than 0.026.

In the case of U21C G25A G26A, the nonsense suppression was no more than 0.026.

As to U22C C29U G61A, the nonsense suppression was determined as 0.386.

As for U22C U70C G73A, the nonsense suppression is no more than 0.026.

With U21C U76C, the nonsense suppression was found to be 1.06.

U21G G28C: the nonsense suppression is 0.211.

Regarding U21G G28A, the nonsense suppression turned out to be 1.14.

In the case of U22C A87G, the nonsense suppression was found to be 0.724.

For the variant U21C C82U, the nonsense suppression amounted to 1.15.

Take U21G U71C: the nonsense suppression worked out at 0.0265.

With U22A A87G, the nonsense suppression was 0.501.

As for U21C A60U C68U, the nonsense suppression came out at 1.05.

As to U21C G28U A31U A33G G78U C79A, the nonsense suppression is no more than 0.026.

For the variant U21G A54C, the nonsense suppression came to 0.764.

Turning to U21G A24C, the nonsense suppression turned out to be 0.493.

With U21G A24U, the nonsense suppression was found to be 0.0683.

With U21G U70C, the nonsense suppression was no more than 0.026.

As to U21G C29U, the nonsense suppression amounted to 0.809.

Take U21A C75A: the nonsense suppression was determined as 0.947.

Consider U21G A89G, for which the nonsense suppression is 0.0399.

For U22C G73A C80U, the nonsense suppression amounted to 0.0265.

Regarding U21G G69U, the nonsense suppression is no more than 0.026.

For U21A U22G U76A C77A G88A, the nonsense suppression was no more than 0.026.

As to U22A U76C, the nonsense suppression is 0.967.

On to U22A U76A, for which the nonsense suppression is 0.0747.

As for U22C G25C G32C A62C C64G, the nonsense suppression was no more than 0.026.

Consider U21G C83U, for which the nonsense suppression amounted to 0.0839.

As for U21G U22C C82U, the nonsense suppression worked out at 0.199.

U21G G61U: the nonsense suppression stood at 0.554.

For the variant U21G G61C, the nonsense suppression amounted to 0.105.

On to U21G G61A, for which the nonsense suppression was 0.237.

With U21A U76C, the nonsense suppression was 1.18.

Turning to U21G G61A C64A C81A, the nonsense suppression is no more than 0.026.

Turning to U22C A33G G59A, the nonsense suppression is no more than 0.026.

With U22C U63C, the nonsense suppression was found to be 1.2.

For the variant U22G A31U, the nonsense suppression came out at 0.0872.

As to U22G A30G, the nonsense suppression came out at 0.781.

As to U22G A30U, the nonsense suppression was 0.184.

For the variant U22G A60C, the nonsense suppression is 0.175.

For the variant U21A A54U, the nonsense suppression stood at 0.737.

For U21G G66C, the nonsense suppression was no more than 0.026.

As for U21C U22A, the nonsense suppression was found to be 1.14.

On to U21C G32U U58C, for which the nonsense suppression is no more than 0.026.

Take U22G A54U G88U: the nonsense suppression is no more than 0.026.

Take U22G A54U: the nonsense suppression was 1.12.

On to U22C U63C C68U, for which the nonsense suppression was found to be 0.0629.

As for U22C C56U, the nonsense suppression came to 0.0509.

Regarding U22C A60C G61A, the nonsense suppression is 0.176.

Turning to U22C G61A C79U, the nonsense suppression came out at 0.197.

For the variant U22C A30C G32U C82G, the nonsense suppression is no more than 0.026.

For the variant U22A G61C, the nonsense suppression came out at 0.203.

On to U22C A24C, for which the nonsense suppression is 1.01.

As to U21G U76C, the nonsense suppression was 0.861.
